Results gathered from unrelated publications.
Each line is one published result; the experiments were not run side by side.
Target: Serine/threonine-protein kinase PknB (pknB, Mycobacterium tuberculosis, UniProt P9WI81)

| Structure (SMILES) | observed | technique | concentration | remaining binding [%] |
| --- | --- | --- | --- | --- |
| N[C@H]1CCN(c2nccc(-c3cnn4ncccc34)n2)C1 | binding |  | 1 µM | 98 |
| CNC(=O)Nc1ccc2c(c1)[C@@]1(CC2)OC(=O)N(CC(=O)N(Cc2ccc(F)cc2)[C@@H](C)C(F)(F)F)C1=O | cell-free assay | competition with immobilised ligand | 1 µM | 84 |
| COc1cnc(Nc2cccc(S(N)(=O)=O)c2)nc1N1CCN(c2ccccc2)CC1 | binding | competition with immobilised ligand | 1 µM | 99 |
| COc1ccnn2ncc(-c3ccnc(N(C)C)n3)c12 | binding |  | 1 µM | 100 |
| O=C(Nc1c[nH]nc1C(=O)NC1CCNCC1)c1cc(F)cc(F)c1 | binding | competition with immobilised ligand | 1 µM | 100 |
| CN(C)c1ncc(F)c(-c2cnn3ncccc23)n1 | binding |  | 1 µM | 87 |
| CCN1CCN(Cc2ccc(C(=O)Nc3ccc(C)c(Oc4ccc5c(c4)CC(=O)N5)c3)cc2C(F)(F)F)CC1 | binding | competition with immobilised ligand | 1 µM | 100 |
| CS(=O)(=O)N1CCCC(NC(=O)[C@H](CCC2CCCCC2)NC(=O)c2ccc(CNc3ncnc4c3nnn4-c3ccccc3)cc2)C1 (stereo partly drawn) | cell-free assay | competition with immobilised ligand | 0.1 µM | 90 |
| C=CC(=O)N1CCC(C(=O)NCC(=O)N2CCN(c3nc(-c4cnc(N)nc4C(F)F)nc(N4CCOCC4)n3)CC2)CC1 | binding | competition with immobilised ligand | 1 µM | 67 |
| O=C(Nc1cccnn1)N1CCC(=Cc2cccc(Oc3ccc(C(F)(F)F)cn3)c2)CC1 | cell-free assay | competition with immobilised ligand | 1 µM | 95 |
| COc1cnc(Nc2cccc(S(N)(=O)=O)c2)nc1N1CCN(c2ccccc2)C(=O)C1 | binding | competition with immobilised ligand | 1 µM | 86 |
| COc1cc(-c2cn(C3CCc4c(F)cccc4N(CC(F)(F)F)C3=O)nn2)ccc1-n1cnc(C)c1 (stereo not drawn) | cell-free assay | competition with immobilised ligand | 1 µM | 82 |
| CN(c1nccc(-c2cnn3ncccc23)n1)C1CC1 | binding |  | 1 µM | 100 |
| COc1ccc2c(c1)O[C@@H](c1ccc(OC)c(OC)c1)C[C@H]2NC(=O)C1(c2ccc3c(c2)OC(F)(F)O3)CC1 | cell-free assay | competition with immobilised ligand | 1 µM | 85 |
| C[C@@H](c1ccc(-n2cnc3c(N)ncnc32)cc1)N1CCc2nn(C)c(Cc3ccccc3)c2C1=O | binding | competition with immobilised ligand | 0.1 µM | 96 |
